From ChEMBL document CHEMBL4152376, “Optimization of 8-Hydroxyquinolines as Inhibitors of Catechol O-Methyltransferase” (J Med Chem, 2018)

Experiments:
[1] = biological target: T1, Catechol O-methyltransferase (Homo sapiens, UniProt P21964); assay: Inhibition of c-terminal hexa-His tagged human MB-COMT expressed in HEK293 cell membrane homogenate using norepinephrine as substrate after 1 hr in presence of SAM by MTase glo methyltransferase assay
T1 sequence (P21964 whole entry): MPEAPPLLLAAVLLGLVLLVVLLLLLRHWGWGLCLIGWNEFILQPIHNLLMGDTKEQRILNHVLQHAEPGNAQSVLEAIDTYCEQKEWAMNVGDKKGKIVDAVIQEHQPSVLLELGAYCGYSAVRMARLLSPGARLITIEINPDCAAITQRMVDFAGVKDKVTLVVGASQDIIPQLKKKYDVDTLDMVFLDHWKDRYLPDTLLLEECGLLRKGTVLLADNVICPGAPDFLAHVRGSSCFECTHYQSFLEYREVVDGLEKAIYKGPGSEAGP
In short: (§1)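 Membrane homogenate of HEK293 cells expressing C-terminal His6 MB-COMT (human about 7 ng, rat about 4 ng per well, protein by Bradford […]). 20 µM SAM and 7 µM norepinephrine in 50 mM Tris, 5–10 mM MgCl2, 2.5 mM DTT, pH 6.9, final DMSO 1.5%. 1 h at 37 °C, then MTase-Glo luminescence. […] 4-parameter IC50 fit; triplicate points, three experiments.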

[2] = Clearance in rat hepatocytes assessed as per million cells; type: ADME, cell-based, Hepatocyte; conditions: read-out: CLH
[3] = biological target: T1, Catechol O-methyltransferase; assay: Inhibition of c-terminal hexa-His tagged human S-COMT expressed in HEK293-6E cell membrane homogenate using 7,8-dihydroxy-4-methylcoumarin as substrate after 1 hr in presence of SAM by MTase glo methyltransferase assay
In short: (§2)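 His6-tagged S-COMT (human or rat), expressed in 293-6E cells and purified by Ni-NTA and size exclusion, 1 ng per well. 20 µM SAM and 10 µM 7,8-dihydroxy-4-methylcoumarin in pH 6.9 Tris/MgCl2/DTT buffer, 1.5% DMSO. 1 h at 37 °C, then MTase-Glo luminescence read against a SAH standard curve. […] 4-parameter IC50; triplicate wells, three runs.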

Rattus norvegicus [4] = assay: Oral bioavailability in rat at 3/10 mg/kg; type: ADME, organism-based; conditions: in vivo
In short: (§3)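 Rat pharmacokinetics after a 1 mpk iv dose (n=3) and a 3 or 10 mpk oral dose (n=3).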

[5] = Half life in rat at 1 mg/kg, iv or 3/10 mg/kg, po; type: ADME, organism-based; conditions: in vivo; in short: as §3
Rattus norvegicus [6] = assay: Volume of distribution at steady state in rat at 1 mg/kg, iv or 3/10 mg/kg, po; type: ADME, organism-based; conditions: in vivo; in short: as §3
[7] = Efflux ratio of permeability in MDCK cells; type: ADME, cell-based, Canis lupus familiaris; conditions: dog
In short: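 Efflux ratio taken as […] transport across P-glycoprotein-expressing MDCK cells.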

[8] = Drug uptake in brain of C57BL/6J mouse at 10 mg/kg, ip measured at 1 hr post dose; type: ADME, organism-based; conditions: C57BL/6J, brain, read-out: Drug uptake
In short: (§4)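 Male C57BL/6J mice (8 weeks), single ip injection of 10 mg/kg suspended in 0.1% Tween80/0.1% antifoam/1% methylcellulose at 10 mL/kg. Two mice per timepoint; at 1 h, plasma separated at 4 °C and brain homogenized in 4 volumes PBS pH 7.4. Total brain and plasma levels measured.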

[9] = Plasma concentration C57BL/6J mouse at 10 mg/kg, ip measured at 1 hr post dose; type: ADME, organism-based; in short: as §4
[10] = Apparent permeability of the compound in MDCK cells; type: ADME, cell-based, Canis lupus familiaris; conditions: dog
[11] = biological target: T2, Catechol O-methyltransferase (Rattus norvegicus, UniProt P22734); assay: Inhibition of c-terminal hexa-His tagged rat MB-COMT expressed in HEK293 cell membrane homogenate using norepinephrine as substrate after 1 hr in presence of SAM by MTase glo methyltransferase assay; in short: as §1
T2 sequence (P22734 whole entry): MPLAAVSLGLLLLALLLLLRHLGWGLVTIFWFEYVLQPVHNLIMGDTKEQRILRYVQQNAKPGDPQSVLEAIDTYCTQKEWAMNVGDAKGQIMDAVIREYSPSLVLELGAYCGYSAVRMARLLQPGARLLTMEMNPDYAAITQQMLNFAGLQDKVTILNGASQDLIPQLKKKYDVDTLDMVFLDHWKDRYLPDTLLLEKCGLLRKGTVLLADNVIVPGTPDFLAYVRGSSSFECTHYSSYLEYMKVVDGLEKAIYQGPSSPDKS

[12] = biological target: T2, Catechol O-methyltransferase; assay: Inhibition of c-terminal hexa-His tagged rat S-COMT expressed in HEK293-6E cell membrane homogenate using 7,8-dihydroxy-4-methylcoumarin as substrate after 1 hr in presence of SAM by MTase glo methyltransferase assay; in short: as §2
[13] = Fraction unbound in rat plasma by equilibrium dialysis; type: ADME, cell-free
In short: (§5)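 Percent free drug in mouse or rat plasma, measured by equilibrium dialysis.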

[14] = Unbound plasma concentration in Sprague-Dawley rat 10 mg/kg, po after 4 hrs by ES-UPLC analysis; type: ADME, organism-based; conditions: in vivo
In short: (§6)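 Sprague Dawley rats given 10 mg/kg po; CSF, plasma and brain collected at 4 h. Drug measured in CSF; free plasma and brain levels computed from total levels using plasma protein and brain tissue binding fractions. Free CSF derived from CSF binding by equilibrium dialysis with pooled rat CSF. Ratios taken from these values.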

[15] = Unbound drug level in brain of Sprague-Dawley rat at 10 mg/kg, po after 4 hrs by ES-UPLC analysis; type: ADME, organism-based; conditions: in vivo; in short: as §6
[16] = Drug level in CSF of Sprague-Dawley rat at 10 mg/kg, po after 4 hrs by ES-UPLC analysis; type: ADME, organism-based, Cerebrospinal fluid; conditions: read-out: Drug uptake; in short: as §6
[17] = Ratio of drug level in CSF of Sprague-Dawley rat to unbound plasma concentration in Sprague-Dawley rat at 10 mg/kg, po after 4 hrs by ES-UPLC analysis; type: ADME, organism-based; conditions: in vivo; in short: as §6
[18] = Ratio of drug level in CSF of Sprague-Dawley rat to unbound brain concentration in Sprague-Dawley rat at 10 mg/kg, po after 4 hrs by ES-UPLC analysis; type: ADME, organism-based; conditions: in vivo; in short: as §6
[19] = Ratio of unbound drug level in CSF of Sprague-Dawley rat to unbound plasma concentration in Sprague-Dawley rat at 10 mg/kg, po after 4 hrs by ES-UPLC analysis; type: ADME, organism-based; conditions: CSF and plasma; in short: as §6
Rattus norvegicus [20] = assay: In vivo inhibition of COMT in Sprague-Dawley rat assessed as HVA levels in CSF at 10 mg/kg, po measured at 4 hrs post dose by LC-MS analysis relative to control; type: functional; parameters: scale not given: the % may be the effect or the level left
In short: (§7)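 Male Sprague Dawley rats (176–200 g on arrival) dosed orally at 10 mg/kg in Tween80/antifoam/methylcellulose suspension, 10 mL/kg, vehicle group as control (n=5–10). At 4 h under isoflurane, CSF drawn from cisterna magna. HVA and DOPAC quantified by LC-MS against standards in 0.01 M perchloric acid/aCSF with d5 internal standards. Reported as % of vehicle.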

Rattus norvegicus [21] = assay: In vivo inhibition of COMT in Sprague-Dawley rat assessed as DOPAC levels in CSF at 10 mg/kg, po measured at 4 hrs post dose by LC-MS analysis relative to control; type: functional; in short: as §7
[22] = Protein binding in CSF of Sprague-Dawley rat at 2 uM by equilibrium dialysis; type: ADME, tissue-based, Cerebrospinal fluid; conditions: read-out: PB (converted)
In short: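 Binding in pooled rat CSF measured by equilibrium dialysis at 2 µM test concentration.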

[23] = Substrate activity at P-glycoprotein (unknown origin); type: ADME; conditions: human
[24] = Inhibition of P-glycoprotein (unknown origin); conditions: human
[25] = biological target: T3, Broad substrate specificity ATP-binding cassette transporter ABCG2 (Homo sapiens, UniProt Q9UNQ0); assay: Inhibition of BCRP (unknown origin); type: ADME
T3 sequence (Q9UNQ0 whole entry): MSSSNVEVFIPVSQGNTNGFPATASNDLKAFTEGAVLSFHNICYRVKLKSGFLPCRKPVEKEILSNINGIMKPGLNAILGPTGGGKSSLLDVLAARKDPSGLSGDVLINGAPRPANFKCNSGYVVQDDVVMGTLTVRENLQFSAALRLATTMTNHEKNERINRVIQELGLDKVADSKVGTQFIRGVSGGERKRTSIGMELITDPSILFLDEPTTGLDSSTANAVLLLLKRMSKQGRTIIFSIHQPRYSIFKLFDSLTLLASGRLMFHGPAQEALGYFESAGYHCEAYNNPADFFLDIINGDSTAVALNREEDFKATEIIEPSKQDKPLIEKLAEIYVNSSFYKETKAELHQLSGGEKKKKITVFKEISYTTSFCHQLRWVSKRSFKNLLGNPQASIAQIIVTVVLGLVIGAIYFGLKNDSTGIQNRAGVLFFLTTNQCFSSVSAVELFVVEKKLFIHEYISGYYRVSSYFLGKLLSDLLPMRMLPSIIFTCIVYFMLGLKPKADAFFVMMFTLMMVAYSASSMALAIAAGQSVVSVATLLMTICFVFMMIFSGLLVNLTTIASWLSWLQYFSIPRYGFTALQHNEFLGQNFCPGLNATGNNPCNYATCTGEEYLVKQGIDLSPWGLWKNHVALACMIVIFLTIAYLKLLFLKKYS

[26] = biological target: ATP-binding cassette sub-family C member 2 (Homo sapiens, UniProt Q92887); assay: Inhibition of MRP2 (unknown origin)
[27] = Fraction unbound in mouse plasma by equilibrium dialysis; type: ADME, cell-free; in short: as §5
[28] = Fraction unbound in rat brain by equilibrium dialysis; type: ADME, tissue-based
In short: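 Percent free drug in rat brain tissue, measured by equilibrium dialysis.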

[29] = Unbound plasma concentration in Sprague-Dawley rat 15 mg/kg, ip after 4 hrs by ES-UPLC analysis; type: ADME, organism-based; conditions: in vivo
[30] = Unbound drug level in brain of Sprague-Dawley rat at 15 mg/kg, ip after 4 hrs by ES-UPLC analysis; type: ADME, organism-based; conditions: in vivo, BLD = below limit of detection
[31] = Drug level in CSF of Sprague-Dawley rat at 15 mg/kg, ip after 4 hrs by ES-UPLC analysis; type: ADME, organism-based, Cerebrospinal fluid; conditions: in vivo, BLD = below limit of detection

Sequence of ATP-binding cassette sub-family C member 2 (Q92887 whole entry): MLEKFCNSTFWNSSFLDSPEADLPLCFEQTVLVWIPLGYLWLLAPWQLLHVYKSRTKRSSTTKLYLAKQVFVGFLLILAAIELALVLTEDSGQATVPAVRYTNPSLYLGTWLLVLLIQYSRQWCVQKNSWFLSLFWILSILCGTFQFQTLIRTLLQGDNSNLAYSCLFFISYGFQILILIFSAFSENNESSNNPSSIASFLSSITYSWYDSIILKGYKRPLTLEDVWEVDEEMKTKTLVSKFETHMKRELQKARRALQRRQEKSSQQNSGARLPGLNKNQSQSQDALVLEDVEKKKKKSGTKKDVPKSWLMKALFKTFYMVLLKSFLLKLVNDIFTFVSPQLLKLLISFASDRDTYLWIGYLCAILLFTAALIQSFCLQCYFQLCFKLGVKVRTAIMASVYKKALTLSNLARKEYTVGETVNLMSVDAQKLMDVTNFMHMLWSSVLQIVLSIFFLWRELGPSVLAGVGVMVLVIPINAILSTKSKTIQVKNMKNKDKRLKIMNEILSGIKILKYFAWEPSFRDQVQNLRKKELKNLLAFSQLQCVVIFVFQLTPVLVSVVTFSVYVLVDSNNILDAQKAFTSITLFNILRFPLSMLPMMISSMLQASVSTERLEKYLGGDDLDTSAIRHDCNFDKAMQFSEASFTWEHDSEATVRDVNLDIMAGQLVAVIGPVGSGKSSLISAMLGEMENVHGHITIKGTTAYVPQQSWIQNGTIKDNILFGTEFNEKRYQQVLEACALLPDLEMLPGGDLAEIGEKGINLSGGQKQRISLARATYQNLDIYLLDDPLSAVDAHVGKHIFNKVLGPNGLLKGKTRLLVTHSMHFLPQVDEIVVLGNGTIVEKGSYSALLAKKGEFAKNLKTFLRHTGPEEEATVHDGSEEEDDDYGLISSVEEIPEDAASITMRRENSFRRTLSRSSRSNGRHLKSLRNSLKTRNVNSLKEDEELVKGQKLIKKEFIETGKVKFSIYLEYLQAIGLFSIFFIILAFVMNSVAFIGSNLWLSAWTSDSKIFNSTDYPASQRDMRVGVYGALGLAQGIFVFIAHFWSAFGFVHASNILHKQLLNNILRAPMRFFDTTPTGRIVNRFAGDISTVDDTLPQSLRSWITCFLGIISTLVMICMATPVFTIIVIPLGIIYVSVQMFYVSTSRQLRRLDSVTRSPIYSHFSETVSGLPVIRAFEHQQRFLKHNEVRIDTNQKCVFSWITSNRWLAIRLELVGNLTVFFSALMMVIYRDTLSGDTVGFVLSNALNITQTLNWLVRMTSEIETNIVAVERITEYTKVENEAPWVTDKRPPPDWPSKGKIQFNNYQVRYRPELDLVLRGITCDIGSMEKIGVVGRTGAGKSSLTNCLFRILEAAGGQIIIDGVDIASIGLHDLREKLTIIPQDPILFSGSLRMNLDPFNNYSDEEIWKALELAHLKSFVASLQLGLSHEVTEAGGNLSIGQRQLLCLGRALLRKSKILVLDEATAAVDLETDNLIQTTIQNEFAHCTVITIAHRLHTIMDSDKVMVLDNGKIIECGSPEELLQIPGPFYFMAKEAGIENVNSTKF

| SMILES | IC50 [1] | hepatocyte CLint [2] | IC50 [3] | F (Rattus norvegicus [4]) | half-life [5] | Vdss (Rattus norvegicus [6]) | efflux ratio [7] | concentration at 1 h [8] | concentration at 1 h [9] | IC50 [11] | IC50 [12] | Cp(f) [14] | Drug uptake(free) [15] | concentration at 4 h [16] | Ratio [17] | Ratio [18] | Kp uu at 4 h [19] | Activity (Rattus norvegicus [20]) | CSF DOPAC level (% of vehicle) (Rattus norvegicus [21]) | fraction unbound at 2 µM [22] | further results |
| --- | --- | --- | --- | --- | --- | --- | --- | --- | --- | --- | --- | --- | --- | --- | --- | --- | --- | --- | --- | --- | --- |
| Cc1ccc(S(=O)(=O)c2cc(Cl)c(O)c3ncccc23)cc1 | 0.316 µM | 78 µL/min/1e6 cells | > 10 µM | 45% | 0.31 h | 0.67 L/kg | 2.2 | 1690 ng/g | 9780 ng/mL |  |  |  |  |  |  |  |  |  |  |  | Papp [10]: > 10 ×10⁻⁶ cm/s |
| O=S(=O)(c1cc(F)c(O)c2ncccc12)C1CCCC1 | 0.002 µM | 19 µL/min/1e6 cells | 2.51 µM | 32% | 7.7 h | 0.41 L/kg | 0.5 | 1910 ng/g | 6160 ng/mL | < 0.001 µM | 7.94 µM | 19 nM | 12.8 nM | 321 nM | 16.5 | 25 | 7.3 | 66% | 218% | 0.43 | Fu [13]: 0.2 |
| O=S(=O)(c1ccc(F)cc1)c1cc(F)c(O)c2ncccc12 | 0.00398 µM | 15 µL/min/1e6 cells | 1.58 µM | 100% | 4.5 h | 3.5 L/kg | 0.7 | 527 ng/g | 5720 ng/mL | < 0.001 µM | > 10 µM | 48 nM | 7.7 nM | 127 nM | 2.6 | 16 | 1.2 | 86% | 173% | 0.47 | Papp [10]: > 10 ×10⁻⁶ cm/s |
| O=S(=O)(c1cc(F)c(O)c2ncccc12)N1CCCC1 | 0.00398 µM | 21 µL/min/1e6 cells | 1.58 µM | 73% | 2.8 h | 2.2 L/kg | 1.2 | 110 ng/g | 1820 ng/mL | < 0.001 µM | 3.98 µM | 23 nM | 35 nM | 157 nM | 6.8 | 4.4 | 3.3 | 72% | 140% | 0.49 | Fu [13]: 0.6; Activity [23]: Not Active; inhibition (INH) [24]: Not Active; inhibition (INH) [25]: Not Active; inhibition (INH) [26]: Not Active |
| O=S(=O)(c1ccc(O)c2ncccc12)N1CCCC1Cc1ccccc1 (configuration not stated) | 0.002 µM | 228 µL/min/1e6 cells | 2 µM |  |  |  |  | 109 ng/g | 235 ng/mL |  |  |  |  |  |  |  |  |  |  |  | Fu [27]: 0.5; fraction unbound [28]: 0.5 |
| Cc1ccc(C(=O)c2cc(O)c(O)c([N+](=O)[O-])c2)cc1 [TOLCAPONE] |  |  |  |  |  |  |  |  |  |  |  |  |  |  |  |  |  |  |  |  | Cp(f) [29]: 35 nM; Drug uptake(free) [30]: Bld; Drug uptake [31]: Bld |
